Laboratory results reported in ChEMBL document CHEMBL1795242, “Peptidomimetic inhibitors of bacterial peptide deformylase” (Bioorg Med Chem Lett, 2011).
In brackets after ≈: the same amount, converted by molar mass.

Legend:
Streptococcus pneumoniae = assay: Antibacterial activity against Streptococcus pneumoniae; assay type: functional
Outline: (§1)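 MIC against respiratory-tract-infection pathogens: Gram-positive S. pneumoniae and Gram-negative H. influenzae and M. catarrhalis. Where more than one strain was tested, the MIC is given as a range across strains. The minimum number of strains was 3 for H. influenzae and 1 for M. catarrhalis.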

Moraxella catarrhalis = assay: Antibacterial activity against Moraxella catarrhalis; assay type: functional; outline: as §1
Haemophilus influenzae = assay: Antibacterial activity against Haemophilus influenzae; assay type: functional; outline: as §1
Peptide deformylase = target: T1, Peptide deformylase (Escherichia coli, UniProt Q9JN24); assay: Inhibition of Escherichia coli nickel containing peptide deformylase
T1 sequence (Q9JN24 whole entry): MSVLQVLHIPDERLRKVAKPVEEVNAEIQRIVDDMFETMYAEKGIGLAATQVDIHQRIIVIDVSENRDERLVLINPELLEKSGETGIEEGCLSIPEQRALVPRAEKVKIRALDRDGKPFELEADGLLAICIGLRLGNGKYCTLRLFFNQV

[1] = target: T2, Peptide deformylase (Escherichia coli) (UniProt Q9JN24); assay: Inhibition of Escherichia coli nickel containing peptide deformylase at 1 uM
T2 sequence (whole entry): T1 sequence (Q9JN24 whole entry)

inhibition [1] [%]	SMILES	MIC (Streptococcus pneumoniae) [µg/mL]	MIC (Moraxella catarrhalis) [µg/mL]	MIC (Haemophilus influenzae) [µg/mL]	IC50 (Peptide deformylase) [nM]
–	O=CN(O)C[C@@H](CC1CCCC1)C(=O)N1CCCCN1C(=O)c1ccoc1	0.5 (≈ 1.32 µM)	< 0.03	0.125 (≈ 0.331 µM)	6
–	COCC(=O)N1CCCCN1C(=O)[C@H](CC1CCCC1)CN(O)C=O	1 (≈ 2.81 µM)	–	0.25 (≈ 0.703 µM)	200
–	O=CN(O)C[C@@H](CC1CCCC1)C(=O)N1CCCCN1C(=O)c1ccco1	0.5 (≈ 1.32 µM)	< 0.125	< 0.125	5
–	COc1ccc(C(=O)N2CCCN2C(=O)[C@H](CC2CCCC2)CN(O)C=O)cc1	4 (≈ 9.91 µM)	–	16 (≈ 39.7 µM)	50
–	O=CN(O)C[C@@H](CC1CCCC1)C(=O)N1CCCN1C(=O)c1ccncc1	16 (≈ 42.7 µM)	–	2 (≈ 5.34 µM)	60
–	O=CN(O)C[C@@H](CC1CCCC1)C(=O)N1CCCN1C(=O)Nc1ccc(C(F)(F)F)cc1	2 (≈ 4.38 µM)	0.06 (≈ 0.131 µM)	2 (≈ 4.38 µM)	30
–	COCC(=O)N1CCCN1C(=O)[C@H](CC1CCCC1)CN(O)C=O	–	–	1 (≈ 2.93 µM)	60
–	O=CN(O)C[C@@H](CC1CCCC1)C(=O)N1CCCCN1C(=O)Nc1ccccc1	2 (≈ 4.97 µM)	–	< 0.125	20
–	O=C(C[C@@H](CC1CCCC1)C(=O)N1CCCCN1C(=O)Nc1ccccc1)NO	4 (≈ 9.94 µM)	–	1 (≈ 2.48 µM)	20
–	O=CN(O)C[C@@H](CC1CCCC1)C(=O)N1CCCCN1C(=O)C1CCCCC1	0.5 (≈ 1.27 µM)	–	4 (≈ 10.2 µM)	200
–	O=CN(O)C[C@@H](CC1CCCC1)C(=O)N1CCCN1C(=O)c1ccc(F)cc1	–	–	4 (≈ 10.2 µM)	20
–	O=CN(O)C[C@@H](CC1CCCC1)C(=O)N1CCCCN1C(=O)c1ccncc1	2 (≈ 5.15 µM)	–	2 (≈ 5.15 µM)	300
–	COc1ccccc1NC(=O)N1CCCCN1C(=O)[C@H](CC1CCCC1)CN(O)C=O	4 (≈ 9.25 µM)	–	0.5 (≈ 1.16 µM)	10
–	O=CN(O)C[C@@H](CC1CCCC1)C(=O)N1CCCN1C(=O)c1ccco1	4 (≈ 11 µM)	< 0.125	< 0.125	30
–	O=CN(O)C[C@@H](CC1CCCC1)C(=O)N1CCCCN1C(=O)c1ccccc1	0.5 (≈ 1.29 µM)	–	1 (≈ 2.58 µM)	500
–	O=CN(O)C[C@@H](CC1CCCC1)C(=O)N1CCCCN1C(=O)Nc1ccc(F)cc1	4 (≈ 9.51 µM)	–	< 0.125	10
–	O=CN(O)C[C@@H](CC1CCCC1)C(=O)N1CCCN1C(=O)c1ccoc1	–	–	1 (≈ 2.75 µM)	10

inhibition [1] [%]	SMILES	MIC (Streptococcus pneumoniae) [µg/mL]	MIC (Moraxella catarrhalis) [µg/mL]	MIC (Haemophilus influenzae) [µg/mL]	IC50 (Peptide deformylase) [nM]
–	O=CN(O)C[C@@H](CC1CCCC1)C(=O)N1CCCN1C(=O)c1ccccc1	–	–	2 (≈ 5.36 µM)	70
–	COc1ccccc1NC(=O)N1CCCN1C(=O)[C@H](CC1CCCC1)CN(O)C=O	8 (≈ 19.1 µM)	0.25 (≈ 0.597 µM)	1 (≈ 2.39 µM)	7
40	O=CN(O)C[C@@H](CC1CCCC1)C(=O)N1CCCCN1C(=O)c1cccnc1	–	–	–	–
–	O=CN(O)C[C@@H](CC1CCCC1)C(=O)N1CCCCN1C(=O)Nc1ccc(C(F)(F)F)cc1	–	–	0.25 (≈ 0.531 µM)	9
–	COc1cccc(NC(=O)N2CCCCN2C(=O)[C@H](CC2CCCC2)CN(O)C=O)c1	2 (≈ 4.62 µM)	–	< 0.125	20
–	CC(C)(C)OC(=O)N1CCCN1C(=O)[C@H](CC1CCCC1)CN(O)C=O	8 (≈ 21.7 µM)	< 0.125	0.5 (≈ 1.35 µM)	30
–	O=C(C[C@@H](CC1CCCC1)C(=O)N1CCCCN1C(=O)c1ccco1)NO	2 (≈ 5.3 µM)	0.06 (≈ 0.159 µM)	0.06 (≈ 0.159 µM)	8
–	O=CN(O)C[C@@H](CC1CCCC1)C(=O)N1CCCCN1C(=O)c1ccc(F)cc1	0.5 (≈ 1.23 µM)	–	0.5 (≈ 1.23 µM)	60
–	O=CN(O)C[C@@H](CC1CCCC1)C(=O)N1CCCN1C(=O)c1cccnc1	–	–	2 (≈ 5.34 µM)	300
–	COc1ccc(C(=O)N2CCCCN2C(=O)[C@H](CC2CCCC2)CN(O)C=O)cc1	0.5 (≈ 1.2 µM)	–	1 (≈ 2.4 µM)	100
–	O=CN(O)C[C@@H](CC1CCCC1)C(=O)N1CCCN1C(=O)Nc1ccc(F)cc1	8 (≈ 19.7 µM)	–	< 0.125	10
–	COc1cccc(NC(=O)N2CCCN2C(=O)[C@H](CC2CCCC2)CN(O)C=O)c1	4 (≈ 9.56 µM)	–	< 0.125	10
–	O=CN(O)C[C@@H](CC1CCCC1)C(=O)N1CCCN1C(=O)Nc1ccccc1	4 (≈ 10.3 µM)	–	< 0.125	10
–	O=CN(O)C[C@@H](CC1CCCC1)C(=O)N1CCCN1C(=O)Cc1ccccc1	4 (≈ 10.3 µM)	–	2 (≈ 5.16 µM)	30
–	O=CN(O)C[C@@H](CC1CCCC1)C(=O)N1CCCN1C(=O)C1CCCCC1	–	–	4 (≈ 10.5 µM)	40
–	CC(C)(C)OC(=O)N1CCCCN1C(=O)[C@H](CC1CCCC1)CN(O)C=O	4 (≈ 10.4 µM)	–	1 (≈ 2.61 µM)	9
–	O=CN(O)C[C@@H](CC1CCCC1)C(=O)N1CCCCN1C(=O)Cc1ccccc1	0.5 (≈ 1.25 µM)	–	0.25 (≈ 0.623 µM)	60
